Results on five compounds are retold here after ChEMBL document CHEMBL1136762, “Methoxylation of desazadesferrithiocin analogues: enhanced iron clearing efficiency” (J Med Chem, 2003).

The test system of series [1] is Monkey. The series is described as follows: Iron clearing activity when administered 150 uM/kg orally to Cebus apella Primates (n = 4) [% stool/% urine = 70/30]. Type of series: functional.
A short description of series [2]: Partition coefficient (logP). Type of series: physicochemical. The note with it: octanol/water. The procedure, abridged:
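Shake-flask octanol–water distribution coefficient at pH 7.4 (50 mM TRIS), not corrected for ionization. Quadruplicate samples were shaken overnight with 1-octanol at 22–24 °C and the layers settled 1–2 h before separation. Quantified by UV spectrometry and expressed as the log of the fraction in the octanol layer.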

Series [3] concerns Monkey. The series is described as follows: Iron clearing activity when administered 150 uM/kg orally to Cebus apella Primates (n = 4) [% stool/% urine = 86/14]. It is filed as functional.
The test system of series [4] is Monkey. The series is described as follows: Iron clearing activity when administered 150 uM/kg orally to Cebus apella Primates (n = 4) [% stool/% urine = 81/19]. It is filed as functional.

On to `O=C(O)[C@H]1CSC(c2ccc(O)cc2O)=N1`, for which, in series [1], the Efficiency turned out to be 4.2%. Moreover, the logP (in general, the decadic logarithm of the partition coefficient of the neutral form, usually between octanol and water) in series [2] is -1.33.
In series [3], `C[C@]1(C(=O)O)CSC(c2ccc(O)cc2O)=N1` [DEFERITRIN] registered an Efficiency of 13.4%. This compound showed a logP in series [2] of -1.05.
As to `COc1ccc(C2=N[C@@H](C(=O)O)CS2)c(O)c1`, in series [4], the Efficiency is given as 16.2%. For the same compound, the logP in series [2] is -0.89.
`CC1(C)SC(c2ccc(O)cc2O)=N[C@H]1C(=O)O`: the Efficiency in series [1] was found to be 12.3%. Moreover, the logP in series [2] is -0.91.
`COc1ccc(C2=N[C@@](C)(C(=O)O)CS2)c(O)c1`: in series [1], the Efficiency is 24.4%. This compound came in with a logP in series [2] of -0.7.
